According to ChEMBL document CHEMBL4477265, “Design and synthesis of cis-restricted benzimidazole and benzothiazole mimics of combretastatin A-4 as antimitotic agents with apoptosis inducing ability” (Bioorg Med Chem Lett, 2016):
Activity calls are given as the source filed them. The calls are words filed in the database; no cut-off is given here.

What was measured:
HeLa [1] = experiment: Antiproliferative activity against human HeLa cells after 48 hrs by sulforhodamine B assay; format: functional
HepG2 = experiment: Antiproliferative activity against human HepG2 cells after 48 hrs by sulforhodamine B assay; format: functional; conditions: HepG2, 48 h
A549 = experiment: Antiproliferative activity against human A549 cells after 48 hrs by sulforhodamine B assay; format: functional; conditions: A549, 48 h
DU-145 = experiment: Antiproliferative activity against human DU145 cells after 48 hrs by sulforhodamine B assay; format: functional; conditions: DU-145, 48 h
HeLa [2] = experiment: Cell cycle arrest in human HeLa cells assessed as accumulation at G0 phase at 40 nM after 48 hrs by propidium iodide staining based flow cytometry (reference value: 5.64%); format: functional
HeLa [3] = experiment: Cell cycle arrest in human HeLa cells assessed as accumulation at G0 phase at 60 nM after 48 hrs by propidium iodide staining based flow cytometry (reference value: 5.64%); format: functional
HeLa [4] = experiment: Cell cycle arrest in human HeLa cells assessed as accumulation at G1 phase at 40 nM after 48 hrs by propidium iodide staining based flow cytometry (reference value: 73.28%); format: functional
HeLa [5] = experiment: Cell cycle arrest in human HeLa cells assessed as accumulation at G1 phase at 60 nM after 48 hrs by propidium iodide staining based flow cytometry (reference value: 73.28%); format: functional
HeLa [6] = experiment: Cell cycle arrest in human HeLa cells assessed as accumulation at S phase at 40 nM after 48 hrs by propidium iodide staining based flow cytometry (reference value: 3.52%); format: functional
HeLa [7] = experiment: Cell cycle arrest in human HeLa cells assessed as accumulation at S phase at 60 nM after 48 hrs by propidium iodide staining based flow cytometry (reference value: 3.52%); format: functional
HeLa [8] = experiment: Cell cycle arrest in human HeLa cells assessed as accumulation at G2/M phase at 40 nM after 48 hrs by propidium iodide staining based flow cytometry (reference value: 17.56%); format: functional
HeLa [9] = experiment: Cell cycle arrest in human HeLa cells assessed as accumulation at G2/M phase at 60 nM after 48 hrs by propidium iodide staining based flow cytometry (reference value: 17.56%); format: functional
HeLa [10] = experiment: Induction of inner mitochondrial membrane potential depolarization in isolated mitochondria from human HeLa cells at 40 to 60 nM after 48 hrs by JC-1 staining based fluorescence plate reader assay; format: functional
In short: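 Mitochondria isolated and incubated with JC-1 dye alongside treatment at 40 and 60 nM; red/green fluorescence emission ratio recorded as the index of inner membrane potential, with untreated mitochondria as control.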

Tubulin (Sus scrofa) = Tubulin (Sus scrofa) (UniProt P02554+P02550); experiment: Inhibition of porcine brain tubulin polymerization at 3 uM measured at 1 min interval for 1 hr by fluorescence plate reader assay relative to control
Sequence of Tubulin (Sus scrofa) (P02550 whole entry, looked up): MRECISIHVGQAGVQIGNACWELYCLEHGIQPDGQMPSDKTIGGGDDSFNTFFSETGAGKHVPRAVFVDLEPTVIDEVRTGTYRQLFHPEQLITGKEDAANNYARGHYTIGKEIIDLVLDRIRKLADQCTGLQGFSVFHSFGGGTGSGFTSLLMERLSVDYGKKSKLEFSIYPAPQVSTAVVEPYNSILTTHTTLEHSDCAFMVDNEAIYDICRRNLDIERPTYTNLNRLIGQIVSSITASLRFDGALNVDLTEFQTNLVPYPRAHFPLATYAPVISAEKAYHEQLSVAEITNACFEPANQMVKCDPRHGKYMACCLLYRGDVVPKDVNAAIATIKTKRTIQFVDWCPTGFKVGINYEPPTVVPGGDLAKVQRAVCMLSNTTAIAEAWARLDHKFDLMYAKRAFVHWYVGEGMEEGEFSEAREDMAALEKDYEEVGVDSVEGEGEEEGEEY
Sequence of Tubulin (Sus scrofa) (P02554 whole entry, looked up): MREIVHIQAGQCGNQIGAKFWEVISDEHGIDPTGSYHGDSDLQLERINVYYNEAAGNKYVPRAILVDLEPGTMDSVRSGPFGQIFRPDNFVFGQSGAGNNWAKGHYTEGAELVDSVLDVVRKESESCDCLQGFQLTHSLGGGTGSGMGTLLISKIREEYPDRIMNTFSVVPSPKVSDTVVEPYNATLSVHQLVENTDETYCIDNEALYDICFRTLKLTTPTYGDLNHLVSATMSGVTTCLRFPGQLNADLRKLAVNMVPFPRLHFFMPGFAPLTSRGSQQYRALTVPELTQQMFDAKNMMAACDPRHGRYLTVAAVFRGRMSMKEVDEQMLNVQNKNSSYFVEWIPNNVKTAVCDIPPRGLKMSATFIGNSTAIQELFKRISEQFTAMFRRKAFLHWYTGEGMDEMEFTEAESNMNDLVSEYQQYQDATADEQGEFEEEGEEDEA
In short: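 Tubulin polymerization followed by fluorescence (excitation 360 nm, emission 420 nm) over 1 h at 37 °C, test agents at 3 μM; inhibition expressed as percentage of polymerization versus untreated control.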

Tubulin = Tubulin (Sus scrofa, UniProt P02554+P02550); experiment: Inhibition of porcine brain tubulin polymerization measured at 1 min interval for 1 hr by fluorescence plate reader assay
HeLa [11] = experiment: Cell cycle arrest in human HeLa cells assessed as accumulation at G2/M phase after 48 hrs by propidium iodide staining based flow cytometry; format: functional
Tubulin (Homo sapiens) = Tubulin (Homo sapiens) (UniProt P68371+Q9H4B7+P0DPH7+P68366+Q13509+Q71U36+P04350+Q3ZCM7+P07437+P68363+Q9BQE3+Q6PEY2+Q13885+Q9BVA1+Q9BUF5); experiment: Inhibition of tubulin polymerization in human HeLa cells assessed as induction of microtubule disruption at 60 nM after 48 hrs by confocal microscopic analysis; format: cell-based
In short: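 HeLa cells grown on sterile cover slips, exposed 48 h at 60 nM, immunostained with α-tubulin antibody; microtubule network organization examined by confocal imaging.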

HeLa [12] = experiment: Induction of apoptosis in human HeLa cells assessed as caspase-3 activation using AFC-labeled caspase-3 substrate at 40 to 60 nM after 24 to 48 hrs by fluorescence plate reader assay relative to combretastatin A-4; format: functional
In short: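 HeLa cells exposed at 40 and 60 nM; caspase-3 and caspase-9 activity measured fluorimetrically with conjugated caspase substrates at two time points.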

HeLa [13] = experiment: Induction of apoptosis in human HeLa cells assessed as caspase-9 activation using AFC-labeled substrate at 40 to 60 nM after 24 to 48 hrs by fluorescence plate reader assay relative to combretastatin A-4

| GI50 (HeLa [1]) [µM] | GI50 (HepG2) [µM] | GI50 (A549) [µM] | GI50 (DU-145) [µM] | SMILES | other results |
| --- | --- | --- | --- | --- | --- |
| 16.6 | 44.8 | 27.6 | 12 | COc1ccc2nc(-c3cccnc3-c3ccc(OC)c(OC)c3)[nH]c2c1 |  |
| 5.8 | 1.2 | 1.5 |  | FC(F)(F)c1ccc(Cl)c(-c2ncccc2-c2nc3ccc(Cl)cc3s2)c1 |  |
| 20.4 | 32.5 | 19.5 |  | FC(F)(F)c1ccc(-c2ncccc2-c2nc3ccc(Cl)cc3s2)cc1 |  |
| 8.1 |  | 13.3 |  | COc1ccc(-c2ncccc2-c2nc3ccc(OC)cc3s2)cc1 |  |
|  |  |  | 19.6 | COc1ccc(-c2ncccc2-c2nc3ccc(OC)cc3[nH]2)cc1 |  |
| 0.06 | 0.08 | 0.06 | 0.07 | COc1ccc(/C=C\c2cc(OC)c(OC)c(OC)c2)cc1O [COMBRETASTATIN A4] | Activity (HeLa [2]): 25.87%; Activity (HeLa [3]): 24.78%; Activity (HeLa [4]): 17.92%; Activity (HeLa [5]): 17.29%; Activity (HeLa [6]): 17.34%; Activity (HeLa [7]): 16.44%; Activity (HeLa [8]): 38.87%; Activity (HeLa [9]): 41.48%; Activity (HeLa [10]): Active |
|  |  | 38.2 | 32.1 | COc1ccc2nc(-c3cccnc3-c3ccc(C(F)(F)F)cc3)[nH]c2c1 |  |
| 13.5 | 1.2 | 7.58 | 5.91 | COc1ccc(-c2ncccc2-c2nc3cc(OC)c(OC)cc3s2)cc1OC |  |
| 4.89 | 15 | 7.41 | 5.49 | FC(F)(F)c1ccc(Cl)c(-c2ncccc2-c2nc3ccccc3s2)c1 |  |
| 15.7 |  | 17 |  | COc1ccc2nc(-c3cccnc3-c3ccc(C(F)(F)F)cc3)sc2c1 |  |
| 1.6 | 0.5 | 0.5 | 0.6 | COc1cc2nc(-c3cccnc3-c3cc(OC)c(OC)c(OC)c3)sc2cc1OC |  |
| 7.7 | 3.9 | 7.9 | 0.19 | COc1ccc(-c2ncccc2-c2nc3ccc(Cl)cc3s2)cc1 |  |
| 1.8 | 0.7 | 0.2 | 3.6 | COc1ccc(-c2ncccc2-c2nc3ccccc3s2)cc1OC |  |
| 0.04 | 0.079 | 0.091 | 0.052 | COc1ccc2nc(-c3cccnc3-c3cc(C(F)(F)F)ccc3Cl)sc2c1 | Activity (HeLa [2]): 8.13%; Activity (HeLa [3]): 20.47%; Activity (HeLa [4]): 43%; Activity (HeLa [5]): 15.19%; Activity (HeLa [6]): 24.62%; Activity (HeLa [7]): 10.3%; Activity (HeLa [8]): 24.26%; Activity (HeLa [9]): 54.05%; inhibition (Tubulin (Sus scrofa)): 68.3%; IC50 (Tubulin): 1.91 µM; Activity (HeLa [11]): Dose-dependent effect; inhibition (Tubulin (Homo sapiens)): Active; Activity (HeLa [10]): Active; fold change (FC) (HeLa [12]): 2; fold change (FC) (HeLa [13]): 2 |
| 15.8 |  | 18.4 |  | FC(F)(F)c1ccc(-c2ncccc2-c2nc3ccc(Cl)cc3[nH]2)cc1 |  |
| 11.3 | 30.9 | 59.1 |  | COc1ccc(-c2ncccc2-c2nc3cc(OC)c(OC)cc3s2)cc1 |  |
| 4.8 | 3.5 | 3.2 | 4.1 | COc1cc(-c2ncccc2-c2nc3ccccc3s2)cc(OC)c1OC |  |
| 1.7 | 1.5 | 2.5 | 0.6 | COc1cc2nc(-c3cccnc3-c3cc(OC)c(OC)c(OC)c3)[nH]c2cc1OC |  |
| 0.06 | 0.26 | 0.13 | 0.18 | COc1ccc2nc(-c3cccnc3-c3cc(OC)c(OC)c(OC)c3)sc2c1 | Activity (HeLa [2]): 13.27%; Activity (HeLa [3]): 25.35%; Activity (HeLa [4]): 51.22%; Activity (HeLa [5]): 19.54%; Activity (HeLa [6]): 11.86%; Activity (HeLa [7]): 14.3%; Activity (HeLa [8]): 23.65%; Activity (HeLa [9]): 40.8%; inhibition (Tubulin (Sus scrofa)): 60.1%; IC50 (Tubulin): 2.01 µM; Activity (HeLa [11]): Dose-dependent effect; inhibition (Tubulin (Homo sapiens)): Active; Activity (HeLa [10]): Active; fold change (FC) (HeLa [12]): 2; fold change (FC) (HeLa [13]): 2 |
| 21.4 | 42.5 | 19.5 |  | COc1ccc(-c2ncccc2-c2nc3cc(OC)c(OC)cc3[nH]2)cc1 |  |
|  |  |  | 34.7 | COc1ccc(-c2ncccc2-c2nc3ccc(Cl)cc3[nH]2)cc1 |  |
| 0.15 | 0.76 | 0.75 | 0.21 | COc1ccc2nc(-c3cccnc3-c3cc(C(F)(F)F)ccc3Cl)[nH]c2c1 |  |
| 2.6 | 3.5 | 4.5 | 14.6 | COc1cc(-c2ncccc2-c2nc3ccccc3[nH]2)cc(OC)c1OC |  |
| 4.8 | 2.8 | 1.8 | 1.2 | COc1ccc(S(=O)(=O)Nc2cccnc2Nc2ccc(O)cc2)cc1 [ABT-751] |  |
| 7.7 | 1.9 | 7.9 | 4.19 | COc1ccc(-c2ncccc2-c2nc3cc(OC)c(OC)cc3[nH]2)cc1OC |  |
|  | 12.4 |  | 5.8 | COc1ccc(-c2ncccc2-c2nc3ccccc3[nH]2)cc1OC |  |
| 5 | 0.84 | 1.5 | 0.29 | COc1ccc2nc(-c3cccnc3-c3cc(OC)c(OC)c(OC)c3)[nH]c2c1 |  |
| 6.2 | 2.2 | 1.7 | 6.8 | COc1ccc2nc(-c3cccnc3-c3ccc(OC)c(OC)c3)sc2c1 |  |
